Measurements published in ChEMBL document CHEMBL1138155, “A lactosylated steroid contributes in vivo therapeutic benefits in experimental models of mouse lymphoma and human glioblastoma” (J Med Chem, 2006).

Legend:
PC-3 [1] = assay: Antimigratory activity against human PC3 prostate cancer cell line at 100 nM after 12h; format: functional; details: PC-3, 12 h
Summary of the method: (§1)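 Computer-assisted videomicroscopy tracking of living cultured cells, one image every 4 min over 24 h; migration scored as maximum relative distance from origin (MRDO) per cell, read at 12 or 22 h with compound at 100 nM or without (control). Control normalized to 0%. Triplicate analyses, 121–184 cells per condition; mean ± standard error.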

A549 [2] = assay: Antimigratory activity against human A549 NSCLC cell line at 100 nM after 22h; format: functional; details: A549, 22 h; summary of the method: as §1
Hs 683 = assay: Cytotoxicity against human Hs683 cancer cell line; format: functional, cell-based
Summary of the method: (§2)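 Colorimetric MTT assay on cultured human cancer cells after 3 days of continuous drug exposure. IC50 is the concentration that reduces overall cell-population growth by 50% relative to untreated cells.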

HCT-15 = assay: Cytotoxicity against human HCT15 colon cancer cell line; format: functional, cell-based; summary of the method: as §2
Mus musculus = assay: Toxicity in mice at 160 mg/kg, ip 28 days post dose; format: organism-based; set-up: dose 160 mg/kg, route intraperitoneal; details: in vivo, 672 h
Summary of the method: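 Healthy, non-tumor-grafted mice received a single acute ip dose of 160 mg/kg. Body weight and survival were recorded over at least 28 days after dosing to detect toxic effects.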

A549 [3] = assay: Antimigratory activity against human A549 NSCLC cell line at 100 nM after 12h; format: functional; details: A549, 12 h; summary of the method: as §1
U373 MG [4] = assay: Cytotoxicity against human U373 glioblastoma cell line; format: functional, cell-based, U-373MG ATCC; summary of the method: as §2
PC-3 [5] = assay: Cytotoxicity against human PC3 prostate cancer cell line; format: functional, cell-based; summary of the method: as §2
MCF7 = assay: Cytotoxicity against human MCF7 breast cancer cell line; format: functional, cell-based; summary of the method: as §2
A549 [6] = assay: Cytotoxicity against human A549 NSCLC cell line; format: functional, cell-based; summary of the method: as §2
PC-3 [7] = assay: Antimigratory activity against human PC3 prostate cancer cell line at 100 nM after 22h; format: functional; details: PC-3, 22 h; summary of the method: as §1
U373 MG [8] = assay: Antimigratory activity against human U373 glioblastoma cell line at 100nM after 22h; format: functional, U-373MG ATCC; summary of the method: as §1
U373 MG [9] = assay: Antimigratory activity against human U373 glioblastoma cell line at 100 nM after 12h; format: functional, U-373MG ATCC; summary of the method: as §1

Compound | inhibition at 0.1 µM (PC-3 [1]) [%] | inhibition at 0.1 µM (A549 [2]) [%] | IC50 (Hs 683) [µM] | IC50 (HCT-15) [µM] | Activity (Mus musculus) | inhibition at 0.1 µM (A549 [3]) [%] | IC50 (U373 MG [4]) [µM] | IC50 (PC-3 [5]) [µM] | IC50 (MCF7) [µM] | IC50 (A549 [6]) [µM] | inhibition at 0.1 µM (PC-3 [7]) [%] | inhibition at 0.1 µM (U373 MG [8]) [%] | inhibition at 0.1 µM (U373 MG [9]) [%]
COc1ccc(OC)c([C@@H]2C[C@H]3[C@@H]4CC=C5C[C@@H](O[C@H]6O[C@H](CO)[C@@H](O[C@@H]7O[C@H](CO)[C@H](O)[C@H](O)[C@H]7O)[C@H](O)[C@H]6O)CC[C@]5(C)[C@H]4CC[C@]3(C)[C@H]2C(C)=O)c1 | -51 | -5 | > 10 | > 10 | Non-toxic | 8 | > 10 | > 10 | > 10 | > 10 | -34 | -31 | -29
COc1ccc(OC)c([C@@H]2C[C@H]3[C@@H]4CC=C5C[C@@H](O[C@@H]6O[C@H](CO)[C@H](O)[C@H](O)[C@H]6O)CC[C@]5(C)[C@H]4CC[C@]3(C)[C@H]2C(C)=O)c1 | 7 | 4 | > 10 | > 10 | Non-toxic | 2 | > 10 | > 10 | > 10 | > 10 | -8 | 1 | 8
COc1ccc(OC)c([C@@H]2C[C@H]3[C@@H]4CC=C5C[C@@H](O[C@H]6O[C@H](CO[C@@H]7O[C@H](CO)[C@@H](O)[C@H](O)[C@H]7O)[C@@H](O)[C@H](O)[C@H]6O)CC[C@]5(C)[C@H]4CC[C@]3(C)[C@H]2C(C)=O)c1 | 11 | -4 | > 10 | > 10 | Non-toxic | 0 | > 10 | > 10 | > 10 | > 10 | -1 | -1 | 0
COc1ccc(OC)c([C@@H]2C[C@H]3[C@@H]4CC=C5C[C@@H](O)CC[C@]5(C)[C@H]4CC[C@]3(C)[C@H]2[C@H](C)O)c1 |  |  | > 10 | > 10 | Non-toxic |  | > 10 | > 10 | > 10 | > 10 |  |  | 
COc1ccc(OC)c([C@@H]2C[C@H]3[C@@H]4CC=C5C[C@@H](O[C@H]6O[C@H](CO)[C@@H](O[C@@H]7O[C@H](CO)[C@H](O)[C@H](O)[C@H]7O)[C@H](O)[C@H]6O)CC[C@]5(C)[C@H]4CC[C@]3(C)[C@H]2[C@H](C)O[C@H]2O[C@H](CO)[C@@H](O[C@@H]3O[C@H](CO)[C@H](O)[C@H](O)[C@H]3O)[C@H](O)[C@H]2O)c1 | 14 | -12 | > 10 | > 10 | Non-toxic | -26 | > 10 | > 10 | > 10 | > 10 | 15 | -13 | -12
COc1ccc(OC)c([C@@H]2C[C@H]3[C@@H]4CC=C5C[C@@H](O[C@@H]6O[C@H](CO)[C@@H](O)[C@H](O)[C@H]6NC(C)=O)CC[C@]5(C)[C@H]4CC[C@]3(C)[C@H]2C(C)=O)c1 | 11 | -39 | > 10 | > 10 | Non-toxic | -39 | > 10 | > 10 | > 10 | > 10 | 12 | -3 | -17
COc1ccc(OC)c([C@@H]2C[C@H]3[C@@H]4CC=C5C[C@@H](O[C@@H]6O[C@H](CO)[C@@H](O)[C@H](O)[C@@H]6O)CC[C@]5(C)[C@H]4CC[C@]3(C)[C@H]2C(C)=O)c1 | 2 | 1 | > 10 | > 10 | Non-toxic | 20 | > 10 | > 10 | > 10 | > 10 | -1 | -4 | 2
COc1ccc(OC)c([C@@H]2C[C@H]3[C@@H]4CC=C5C[C@@H](O[C@H]6O[C@@H](C)[C@@H](O)[C@@H](O)[C@@H]6O)CC[C@]5(C)[C@H]4CC[C@]3(C)[C@H]2C(C)=O)c1 | -23 | -8 | > 10 | > 10 | Non-toxic | -8 | > 10 | > 10 | > 10 | > 10 | -15 | -38 | -25
COc1ccc(OC)c([C@@H]2C[C@H]3[C@@H]4CC=C5C[C@@H](O[C@H]6O[C@@H](C)[C@@H](O)[C@@H](O)[C@@H]6O)CC[C@]5(C)[C@H]4CC[C@]3(C)[C@H]2[C@H](C)O[C@H]2O[C@@H](C)[C@@H](O)[C@@H](O)[C@@H]2O)c1 | -41 | -4 | > 10 | > 10 | Non-toxic | -6 | > 10 | > 10 | > 10 | > 10 | -45 | -4 | -4
COc1ccc(OC)c([C@@H]2C[C@H]3[C@@H]4CC=C5C[C@@H](O[C@@H]6O[C@H](CO)[C@@H](O[C@@H]7O[C@H](CO)[C@@H](O)[C@H](O)[C@H]7O)[C@H](O)[C@H]6O)CC[C@]5(C)[C@H]4CC[C@]3(C)[C@H]2[C@H](C)O[C@@H]2O[C@H](CO)[C@@H](O[C@@H]3O[C@H](CO)[C@@H](O)[C@H](O)[C@H]3O)[C@H](O)[C@H]2O)c1 | 9 | 3 | > 10 | > 10 | Non-toxic | 4 | > 10 | > 10 | > 10 | > 10 | -17 | 4 | -8
COc1ccc(OC)c([C@@H]2C[C@H]3[C@@H]4CC=C5C[C@@H](O[C@@H]6O[C@H](CO)[C@@H](O[C@@H]7O[C@H](CO)[C@@H](O)[C@H](O)[C@H]7O)[C@H](O)[C@H]6O)CC[C@]5(C)[C@H]4CC[C@]3(C)[C@H]2C(C)=O)c1 | 13 | -34 | > 10 | > 10 | Non-toxic | -30 | > 10 | > 10 | > 10 | > 10 | -7 | -9 | 8
COc1ccc(OC)c([C@@H]2C[C@H]3[C@@H]4CC=C5C[C@@H](O[C@@H]6O[C@H](CO)[C@@H](O)[C@H](O)[C@H]6O)CC[C@]5(C)[C@H]4CC[C@]3(C)[C@H]2C(C)=O)c1 | 2 | 9 | > 10 | > 10 | Non-toxic | 2 | > 10 | > 10 | > 10 | > 10 | 6 | -8 | -6
COc1ccc(OC)c([C@@H]2C[C@H]3[C@@H]4CC=C5C[C@@H](O[C@@H]6O[C@H](CO[C@H]7O[C@H](CO)[C@@H](O)[C@H](O)[C@H]7O)[C@@H](O)[C@H](O)[C@H]6O)CC[C@]5(C)[C@H]4CC[C@]3(C)[C@H]2[C@H](C)O[C@@H]2O[C@H](CO[C@H]3O[C@H](CO)[C@@H](O)[C@H](O)[C@H]3O)[C@@H](O)[C@H](O)[C@H]2O)c1 | 8 | 0 | > 10 | > 10 | Non-toxic | 9 | > 10 | > 10 | > 10 | > 10 | 10 | -9 | -14
COc1ccc(OC)c([C@@H]2C[C@H]3[C@@H]4CC=C5C[C@@H](O)CC[C@]5(C)[C@H]4CC[C@]3(C)[C@H]2C(C)=O)c1 | 5 | 6 | > 10 | > 10 | Non-toxic | 0 | > 10 | > 10 | > 10 | > 10 | 10 | 7 | 2
